# Compound activity from PubChem.
# Compounds with a hit are over-represented: about 1.5% of the library has one in this group of screens.
# RAD52 anneal inh = RAD52 DNA annealing inhibitors, primary screen, biochemical, FRET, single point, set 2; inhibition, % at 18.7 µM; DNA repair protein RAD52 homolog (Homo sapiens), P43351; hit rate 0.46% among 360,000; recombinant RAD52 DNA annealing, FRET fluorescence;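 active = every replicate showing at least 50% inhibition; inconclusive = mean inhibition at least 50% but not in every replicate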
# AF4-AF9 inh = inhibitors of AF4 peptide binding to AF9, primary screen, biochemical, AlphaScreen, biotin-AF4 peptide, FLAG-AF9, single point; hit rate 0.47% among 350,000; Protein AF-9 (Homo sapiens), P42568; inhibition, % at 10 µM; AID 651704, 2012;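 active = every replicate reaching a set inhibition limit, whatever the replicate mean, cut at about 25% in these data; inconclusive = mean inhibition reaches that limit but some replicates miss it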;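 note: 0% = plate neutral control median and 100% = total signal loss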
# Target sequence (P42568 whole entry, looked up): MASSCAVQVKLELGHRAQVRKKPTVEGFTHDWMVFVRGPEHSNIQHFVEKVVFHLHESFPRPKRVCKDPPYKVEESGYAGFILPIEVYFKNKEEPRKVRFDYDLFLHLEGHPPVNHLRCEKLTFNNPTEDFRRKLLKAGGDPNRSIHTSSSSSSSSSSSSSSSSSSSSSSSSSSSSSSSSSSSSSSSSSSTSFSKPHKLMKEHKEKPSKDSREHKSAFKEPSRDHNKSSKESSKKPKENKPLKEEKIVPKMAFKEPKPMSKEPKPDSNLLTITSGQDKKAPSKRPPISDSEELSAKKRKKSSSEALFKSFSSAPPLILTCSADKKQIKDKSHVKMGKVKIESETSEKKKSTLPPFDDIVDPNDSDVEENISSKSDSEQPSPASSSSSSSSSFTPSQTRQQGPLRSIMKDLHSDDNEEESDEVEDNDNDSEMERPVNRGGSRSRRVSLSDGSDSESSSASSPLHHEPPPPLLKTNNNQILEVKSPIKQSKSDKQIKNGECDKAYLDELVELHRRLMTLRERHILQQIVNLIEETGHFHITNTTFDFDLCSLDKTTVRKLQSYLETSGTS
# RAD54 branch = inhibitors of human RAD54 branch migration, primary screen, biochemical, fluorescence, single point; DNA repair and recombination protein RAD54-like (Homo sapiens), Q92698; RAD54 Holliday junction branch migration, FAM/BHQ fluorescence; inhibition, % at 10.4 µM; hit rate 0.14% among 360,000;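 active = mean normalized replicate activity at least 40 and at least half of replicates scoring 40 or more; inconclusive = only one of the two criteria met; inactive = mean below 40 and under half of replicates reaching 40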;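 note: 0% = median of neutral control wells and 100% = median of positive control wells; inhibitors cause a drop in the FAM fluorescence signal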
# dFosB act-1 = activators of delta FosB homodimer, primary screen, biochemical, fluorescence polarization, TAMRA-CDK5 oligo, single point | Protein FosB (Mus musculus), P13346 | purified delta FosB; percent of positive-control signal above neutral wells | activation, % at 25 µM | hit rate 0.99% among 340,000;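 active = mean activation above about 17%, with every replicate also reaching it, limit read from the data, passing the limit was not always enough; inconclusive = only one of the two conditions met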
# S100A4 MyoIIA = inhibitors of S100A4-myosin IIA peptide binding, primary screen, biochemical, fluorescence polarization, TAMRA-MyoIIA peptide; AID 652163, 2013; inhibition, % at 10.7 µM; Protein S100-A4 (Homo sapiens), P26447; hit rate 0.14% among 360,000;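 active = mean inhibition of at least 70% across replicates, with every replicate also reaching that level; inconclusive = mean inhibition reaches 70% but some replicates fall short; inactive = mean inhibition below 70%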
# Target sequence (P26447 whole entry, looked up): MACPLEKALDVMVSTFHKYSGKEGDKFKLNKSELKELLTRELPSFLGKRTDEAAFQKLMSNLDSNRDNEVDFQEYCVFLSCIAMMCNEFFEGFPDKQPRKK
#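 Test system – S100A4 monomer (human) · Compound – single-point compound testing · Schedule – 5 min incubation before reading · Probe or stimulus – TAMRA-labelled myosin IIA heavy-chain peptide probe, 5 nM · Benchmarks – neutral control DMSO, positive control TFP · Medium – Calcium-containing HEPES buffer, pH 7.2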
# dFosB act-2 = activators of mouse delta FosB DNA binding, confirmation, biochemical, fluorescence polarization, TAMRA-CDK5 oligo, cherry-picked samples. shares compounds with dFosB act-1. purified delta FosB; normalised: neutral wells 0, positive control 100. activation, % at 24.9 µM. 2,400 tested, under 10 active. AID 588690, 2011;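 active = highest replicate activation at or above 34% and every replicate reaching that threshold; inconclusive = meets only one of the two criteria; inactive = meets neither criterion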;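 note: higher polarization means more probe DNA bound by delta FosB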
# * marks the source's active call; other numbers are inactive results; ? = inconclusive; nt = no result shown.
SMILES,RAD52 anneal inh,AF4-AF9 inh,RAD54 branch,dFosB act-1,S100A4 MyoIIA,dFosB act-2
COc1ccc(/C=C2\SC(=O)N(CC(=O)NC3C=CS(=O)(=O)C3)C2=O)cc1 (stereo unspecified),-15.2,0.9,-8.2,41.0*,-2.0,4.0
CCOc1ccc(NC(=O)c2ccc(NC(=O)Cc3n[nH]c(=O)c4ccccc34)cc2)cc1,-11.7,-12.7,-10.2,110.7*,-0.3,-7.4
Fc1ccc(Nc2nc(-c3ccncc3)nc3ccccc23)cc1F,-14.1,-1.3,-8.9,88.6*,3.1,1.7
Cc1ccc(S(=O)(=O)NCC[C@@H]2CC[C@H](NC(=O)C3CCOCC3)[C@H](CO)O2)cc1,17.9,1.5,-1.5,nt,0.7,nt
O=c1cc(NCc2ccc3c(c2)OCO3)[nH]c(=O)n1-c1ccc(Cl)cc1,nt,nt,3.1,19.6*,nt,2.2
COc1cc(-c2cnc3c(NC(C)=O)cc(-c4cccc(C(=O)NCCO)c4)cn23)cc(OC)c1OC,-7.5,-1.2,1.4,nt,0.8,nt
O=C(NCc1nc(-c2ccc(C(F)(F)F)cc2)no1)Nc1ccc(OC(F)(F)F)cc1,0.4,0.6,10.5,23.5*,0.6,2.7
O=C(CCCN1C(=O)S/C(=C\c2ccccc2)C1=O)NNC(=O)c1ccccc1O,-12.6,-2.0,nt,1.3,-5.0,nt
CCOc1ccc2nc(NC3=NC(C)(C)C=C(C)N3)nc(C)c2c1,nt,nt,39.2,23.5*,nt,5.3
O=C(Cn1c2ccccc2c(=O)c2ccccc21)N/N=C/c1cc([N+](=O)[O-])ccc1N1CCCCC1,nt,nt,-9.8,-1.3,nt,nt
Cc1ccc(NC(=O)CN2C(=O)N/C(=C/c3ccc(N4CCOCC4)cc3)C2=O)cc1,nt,nt,nt,-2.3,nt,nt
COc1ccc2cc3[n+](cc2c1O)CCc1cc2c(cc1-3)OCO2,6.1,0.4,nt,nt,3.5,nt
C[C@@H]1CN([C@@H](C)CO)C(=O)c2cc(NC(=O)Nc3ccccc3)ccc2O[C@@H](C)CCCCO[C@@H]1CN(C)S(=O)(=O)c1ccc(F)cc1,nt,nt,-7.7,nt,nt,nt
CN(C(=O)COC(=O)c1ccccc1OCc1ccc(Cl)cc1)c1c(N)n(Cc2ccccc2)c(=O)[nH]c1=O,-3.9,-1.4,5.3,33.7*,-12.1,2.2
Cc1nc(NC(=O)/C=C/c2ccccc2)sc1C(=O)Nc1ccc(Cl)cc1,nt,nt,4.4,30.6*,nt,0.0
Cc1cc(=O)oc2cc(NC(=O)CCOc3ccccc3)ccc12,-2.6,-0.6,-3.7,20.9*,-2.5,1.6
CN(C)CCCNC(=S)N(CCO)Cc1cc2cc3c(cc2[nH]c1=O)OCO3,46.5,-7.0,-1.3,-1.2,-1.4,nt
O=C(COc1ccccc1[N+](=O)[O-])Nc1ccc2oc(=O)ccc2c1,-15.4,-0.6,-6.1,-3.5,-1.1,nt
Cc1cc(C)c(OCC(=O)Nc2ccc(NC(=O)c3ccco3)cc2)c([N+](=O)[O-])c1,nt,nt,1.0,17.6*,nt,0.0
CCOc1ccc(OCC)c(NC(=O)c2nnn(CC(=O)Nc3cc(C)cc(C)c3)c2N)c1,3.8,-3.8,2.0,60.9*,-1.5,8.1
COc1ccc(-c2cc(=O)oc3c(C)c(OC(C)C(=O)Nc4ccc(CN5CCOCC5)cc4)ccc23)cc1 (stereo unspecified),-13.0,2.8,6.4,43.1*,-4.6,6.9
COc1ccc2c3c([nH]c2c1)[C@@H](CO)N(S(C)(=O)=O)CC31CCN(C(=O)c2cccnc2)CC1,-6.7,-4.2,nt,nt,-6.0,nt
CCOc1ccc(CC(=O)Nc2c(C(=O)Nc3ccccc3)oc3ccccc23)cc1OCC,nt,nt,1.7,27.4*,nt,1.6
CC(CCC(=O)NN)C1CCC2C3CCC4CC(O)CCC4(C)C3CCC12C (stereo unspecified),-6.8,-4.1,nt,0.0,-3.0,nt
C[C@@H]1CCCCO[C@@H](CN(C)CC2CCCCC2)[C@H](C)CN([C@@H](C)CO)C(=O)c2cc(NC(=O)c3ccccc3)ccc2O1,-9.3,10.2,-4.3,nt,?,nt
SMILES,RAD52 anneal inh,AF4-AF9 inh,RAD54 branch,dFosB act-1,S100A4 MyoIIA,dFosB act-2
NC(=O)CC(NC(=O)c1ccccc1)c1ccc(NCCOc2ccccc2)c([N+](=O)[O-])c1 (stereo unspecified),nt,nt,5.3,26.3*,nt,1.7
COc1cc(/C=N/NC(=O)c2cc(C3CC3)[nH]n2)cc(OC)c1OC,3.2,0.6,15.7,20.5*,-0.2,-1.3
O=C(Nc1cc(S(=O)(=O)Nc2ccccc2Cl)ccc1O)c1cc2c(s1)CCCC2,-8.9,-0.4,nt,32.1*,-4.1,2.9
NC(N)=NN=Cc1ccnc2ccccc12,35.0,5.0,nt,nt,1.7,nt
Cc1ccc(S(=O)(=O)c2nc(Nc3ccccc3N3CCOCC3)sc2Cl)cc1,nt,nt,-6.2,21.9*,nt,2.8
CN1/C(=C/C=C(C#N)C#N)C=Cc2ccccc21,-69.6,nt,nt,29.0*,21.2,3.1
CC(=O)Oc1ccc(C(=O)Nc2cccc(C(=O)c3cccc(NC(=O)c4ccc(OC(C)=O)cc4)c3)c2)cc1,nt,nt,nt,56.7*,nt,2.0
Cc1cc(NC(=O)CSc2nc3ccccc3c(=O)n2Cc2ccc(F)cc2)no1,nt,nt,nt,41.6*,nt,5.3
CC[n+]1ccc(/C=C2\Sc3ccccc3N2CCCS(=O)(=O)[O-])c2ccccc21,-48.7,0.1,-12.1,-0.6,0.6,nt
COC(=O)c1ccc(Nc2ncnc3c2cnn3-c2cccc(C)c2)cc1,-11.1,-1.4,2.0,45.3*,-8.5,-1.6
COc1ccc(NC(=O)Cc2csc(NC(=O)Nc3ccccc3OC)n2)cc1,-12.7,-0.4,2.8,nt,-15.2,nt
C[C@H]1CN([C@@H](C)CO)C(=O)Cc2cc(NS(=O)(=O)c3cccs3)ccc2O[C@@H]1CN(C)CC1CC1,4.3,-1.4,8.0,nt,31.2,nt
Cc1ccc(S(=O)(=O)N(C)c2ccc(OC(=O)CN3C(=O)NC4(CCCC4)C3=O)cc2)cc1C,-4.4,-5.6,-1.3,24.7*,-1.8,3.2
CCCOc1ccc(C2c3c(oc4cc(C)c(C)cc4c3=O)C(=O)N2CCCN(C)C)cc1 (stereo unspecified),-11.1,2.8,-0.9,28.2*,-1.7,1.8
Cc1c(Cl)cccc1NC(=O)CNC(=O)C1CCN(C(=O)Nc2ccccc2)CC1,-0.4,-2.0,-10.6,24.4*,-4.5,2.0
CCOc1ccc(NS(=O)(=O)c2ccc(C(=O)NCC(c3ccc(OC)cc3)N3CCCC3)cc2)cc1 (stereo unspecified),-75.5,13.5,11.9,24.0*,-6.1,5.6
COC(=O)c1cc(NC(=O)C2CC(=O)NC(=NCc3ccc(OC)cc3)S2)cc(C(=O)OC)c1 (stereo unspecified),-16.3,-4.0,nt,37.1*,-1.9,-5.3
CCCC(=O)NC(c1ccccc1)c1ccc2cccnc2c1O (stereo unspecified),13.8,?,7.4,-10.7,24.9,nt
CO[C@H]1CN(C)C(=O)c2ccc(NS(=O)(=O)C3CCCCC3)cc2OC[C@@H](C)NC[C@H]1C,0.5,-5.3,-17.8,nt,-9.6,nt
CC(C)NC(=O)N(C)C[C@H]1Oc2cc(C#CC3CC3)ccc2S(=O)(=O)N([C@H](C)CO)C[C@H]1C,-2.8,-2.0,-3.6,nt,-2.3,nt
N#Cc1nc(COc2ccccc2)oc1N1CCCC1,nt,nt,1.8,-3.9,nt,nt
